Laboratory results published in ChEMBL document CHEMBL3425429.
Active and inactive are the calls of the source. The rule behind the calls is not given here.

Columns and labels:
[1] = molecular target: Mitogen-activated protein kinase 1 (Homo sapiens, UniProt P28482); test: Inhibition of human MAPK1
In short: (§1)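 Recombinant human protein kinases screened through the Eurofins KinaseProfiler service. IC50 values are means of two independent experiments.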

MDA-MB-231 [2] = test: Antitumor activity against human MDA-MB-231 cells xenografted in mouse assessed as tumor growth inhibition at 40 mg/kg/day, po; format: functional, organism-based
In short: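 Oral daily dosing at 40 mg kg−1 d−1 began once MDA-MB-231 xenografts reached about 200 mm3; three mice per group; tumor volume tracked.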

BT-474 = test: Cytotoxicity against human BT474 cells assessed as cell viability after 72 hrs by MTT assay; format: functional, cell-based; details: BT-474, 72 h
MDA-MB-231 [3] = test: Antitumor activity against human MDA-MB-231 cells xenografted in SCID mouse assessed as tumor growth inhibition at 30 mg/kg/day, po qd administered for 18 days measured every 3 days during compound dosing relative to vehicle-treated control; format: functional; details: read-out: TGI
In short: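 SCID mice (5–6 weeks) given subcutaneous injections of 5 ×10^6 MDA-MB-231 cells; at 150–200 mm3 tumors, randomized into 6 groups of 6; oral daily dosing (vehicle 25% PEG400 + 5% DMSO in sterile water), paclitaxel 10 mg/kg/week by tail vein; tumors measured every 3 days, volume = ab²/2; side effects monitored daily.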

MDA-MB-231 [4] = test: Induction of apoptosis in human MDA-MB-231 cells assessed as late apoptotic cells at 0.3 uM after 24 hrs by annexin V-FITC/propidium iodide staining-based flow cytometric analysis (reference value: 2.67%); format: functional
[5] = molecular target: Tyrosine-protein kinase Yes (Homo sapiens, UniProt P07947); test: Inhibition of human Yes
Chain of Tyrosine-protein kinase Yes (P07947 whole entry): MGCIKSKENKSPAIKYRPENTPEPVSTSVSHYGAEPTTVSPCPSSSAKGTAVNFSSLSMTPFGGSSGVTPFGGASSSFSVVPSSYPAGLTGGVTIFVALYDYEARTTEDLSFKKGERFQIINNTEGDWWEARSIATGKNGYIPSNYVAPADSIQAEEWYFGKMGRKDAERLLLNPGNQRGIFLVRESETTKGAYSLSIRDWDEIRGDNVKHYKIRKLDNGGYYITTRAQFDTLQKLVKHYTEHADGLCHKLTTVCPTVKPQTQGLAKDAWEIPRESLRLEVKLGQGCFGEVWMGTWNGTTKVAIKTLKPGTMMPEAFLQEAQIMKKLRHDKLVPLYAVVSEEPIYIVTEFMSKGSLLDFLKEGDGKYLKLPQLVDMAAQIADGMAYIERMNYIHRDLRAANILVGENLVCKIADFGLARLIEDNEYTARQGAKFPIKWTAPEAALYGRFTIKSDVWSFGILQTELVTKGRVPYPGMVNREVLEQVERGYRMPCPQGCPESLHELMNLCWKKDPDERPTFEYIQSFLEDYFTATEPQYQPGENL
In short: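 Recombinant human kinase assayed in Eurofins KinaseProfiler panel; IC50 reported as mean of two independent experiments.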

[6] = molecular target: Serine/threonine-protein kinase PAK 1 (Homo sapiens, UniProt Q13153); test: Inhibition of human PAK1; in short: as §1
Chain of Serine/threonine-protein kinase PAK 1 (Q13153 whole entry): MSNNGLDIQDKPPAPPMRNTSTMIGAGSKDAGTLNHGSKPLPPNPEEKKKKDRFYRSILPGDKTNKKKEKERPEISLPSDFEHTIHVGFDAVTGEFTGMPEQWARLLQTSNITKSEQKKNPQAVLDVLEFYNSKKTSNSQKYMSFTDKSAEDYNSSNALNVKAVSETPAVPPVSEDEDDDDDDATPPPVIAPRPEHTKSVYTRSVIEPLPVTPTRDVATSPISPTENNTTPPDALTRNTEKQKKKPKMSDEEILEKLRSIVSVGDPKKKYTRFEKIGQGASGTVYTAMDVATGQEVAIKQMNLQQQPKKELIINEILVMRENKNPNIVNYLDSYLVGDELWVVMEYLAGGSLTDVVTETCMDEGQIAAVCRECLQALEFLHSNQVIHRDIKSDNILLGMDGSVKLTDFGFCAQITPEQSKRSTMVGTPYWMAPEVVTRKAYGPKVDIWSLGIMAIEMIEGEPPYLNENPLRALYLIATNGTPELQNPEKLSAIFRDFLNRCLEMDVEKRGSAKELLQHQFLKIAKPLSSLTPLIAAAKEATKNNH

Rattus norvegicus = test: Apparent volume of distribution at steady state in Sprague-Dawley rat at 10 mg/kg, po by LC/MS analysis; format: ADME, organism-based; parameters: dose 10 mg/kg, route oral; details: in vivo
In short: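 Single oral gavage dose in male Sprague-Dawley rats fasted overnight; serial blood drawn via surgically placed jugular vein catheters at set times, plasma separated at once and measured by HPLC-MS/MS; noncompartmental parameters fitted; n=5.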

[7] = Cytotoxicity against human MDA-MB-436 cells assessed as cell viability after 72 hrs by MTT assay; format: functional, cell-based; details: MDA-MB-436, 72 h
[8] = Terminal half life in Sprague-Dawley rat at 10 mg/kg, po by LC/MS analysis; format: ADME, organism-based; parameters: dose 10 mg/kg, route oral; details: in vivo, read-out: beta t1/2 (converted)
In short: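 Male Sprague-Dawley rats fitted with jugular vein catheters and fasted overnight, then given a single 10 mg/kg oral gavage dose; n=5. Serial blood samples were spun at once to plasma and analysed by LC-MS/MS. Noncompartmental parameters were fitted.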

Chain of Mitogen-activated protein kinase 1 (P28482 whole entry): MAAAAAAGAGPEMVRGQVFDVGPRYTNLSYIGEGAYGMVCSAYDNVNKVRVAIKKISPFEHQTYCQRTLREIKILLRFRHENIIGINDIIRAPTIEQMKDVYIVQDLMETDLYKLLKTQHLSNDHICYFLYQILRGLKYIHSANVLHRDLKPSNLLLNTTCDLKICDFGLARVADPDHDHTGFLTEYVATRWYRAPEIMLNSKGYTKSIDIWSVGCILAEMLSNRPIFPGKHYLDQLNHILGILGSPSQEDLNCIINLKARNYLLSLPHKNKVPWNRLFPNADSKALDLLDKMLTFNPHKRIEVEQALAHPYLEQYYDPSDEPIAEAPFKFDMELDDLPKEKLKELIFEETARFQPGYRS

IC50 [1]: > 10000 nM
IC50 [5]: 0.8 nM
IC50 [6]: > 10000 nM
Vdss(app) (Rattus norvegicus): 38.57 L/kg
half-life [8]: 12.8 h
Compound: CCn1nc(C#Cc2cc(C(=O)Nc3ccc(CN4CCN(C)CC4)c(C(F)(F)F)c3)ccc2C)c2c(N)ncnc21
TGI (MDA-MB-231 [2]): Active
IC50 (BT-474): > 10000 nM
inhibition in vivo at 30 mg/kg/day (MDA-MB-231 [3]): > 100%
Activity (MDA-MB-231 [4]): 15.5%
IC50 [7]: 316 nM
